Active and inactive are the calls of the source. The rule behind the calls is not given here.
How the values were obtained:
[1] = tested on: Bacteria; experiment: Binding affinity to bacterial CoCoNDM-1 expressed in Escherichia coli BL21(DE3) assessed as metal stripping at 1 to 2 equiv after 30 mins by UV-Visible spectroscopic method
Procedure, shortened: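 Apo-NDM-1 at 300 μM in 50 mM HEPES, 150 mM NaCl, pH 6.8, loaded with 2 molar equiv CoCl2. […] Absorbance read 300–700 nm at 25 °C as difference spectra against buffer blank, normalized at 700 nm.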

[2] = target: Metallo-beta-lactamase type 2 (Klebsiella pneumoniae) (UniProt C7C422); experiment: Inhibition of NDM1 in Klebsiella pneumoniae isolate Pd1.49 assessed as potentiation of imipenem-induced antibacterial activity by measuring imipenem MIC at 100 mg/L after 18 to 20 hrs by broth microdilution assay (reference value: 4 mg/L)
Chain of Metallo-beta-lactamase type 2 (Klebsiella pneumoniae) (C7C422 whole entry): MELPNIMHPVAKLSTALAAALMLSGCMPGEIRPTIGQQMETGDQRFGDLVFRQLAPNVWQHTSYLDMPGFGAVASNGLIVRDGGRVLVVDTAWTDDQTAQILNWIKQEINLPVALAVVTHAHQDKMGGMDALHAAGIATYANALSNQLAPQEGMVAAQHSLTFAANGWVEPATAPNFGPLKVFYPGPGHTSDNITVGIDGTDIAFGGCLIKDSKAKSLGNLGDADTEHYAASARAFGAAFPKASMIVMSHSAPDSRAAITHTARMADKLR

[3] = target: Metallo-beta-lactamase type 2 (Klebsiella pneumoniae) (UniProt C7C422); experiment: Inhibition of NDM1 in Klebsiella pneumoniae isolate Pd1.54 assessed as potentiation of imipenem-induced antibacterial activity by measuring imipenem MIC at 100 mg/L after 18 to 20 hrs by broth microdilution assay (reference value: 8 mg/L)
[4] = tested on: Escherichia coli; experiment: Effect on growth of Escherichia coli isolate Ch8.72 at 100 mg/L after 18 to 20 hrs by broth microdilution assay
Procedure, shortened: (§1)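 Mueller-Hinton broth microdilution per CLSI, triplicate. blaNDM-1 clinical isolates grown from OD600 0.1 to 0.224 (~1–2 × 10^8 CFU/mL), diluted 3 μL into 4997 μL MH, and 100 μL added to 100 μL of compound (100 mg/L) alone. Incubated 37 °C for 18–20 h, then scored for growth.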

[5] = tested on: Klebsiella pneumoniae; experiment: Effect on growth of Klebsiella pneumoniae isolate Pd1.54 at 100 mg/L after 18 to 20 hrs by broth microdilution assay; procedure, shortened: as §1
[6] = tested on: Escherichia coli; experiment: Effect on growth of Escherichia coli isolate Ah8.73 at 100 mg/L after 18 to 20 hrs by broth microdilution assay; procedure, shortened: as §1
[7] = target: Metallo-beta-lactamase type 2 (Klebsiella pneumoniae) (UniProt C7C422); experiment: Inhibition of NDM1 in Klebsiella pneumoniae isolate Pd1.53 assessed as potentiation of imipenem-induced antibacterial activity by measuring imipenem MIC at 100 mg/L after 18 to 20 hrs by broth microdilution assay (reference value: 8 mg/L)
[8] = target: Beta-lactamase VIM-2 (Pseudomonas aeruginosa, UniProt Q9K2N0); experiment: Inhibition of Pseudomonas aeruginosa VIM2 expressed in Escherichia coli BL21(DE3) using fluorocillin as substrate preincubated for 10 mins followed by substrate addition measured after 20 mins by HTS assay
[9] = tested on: Bacteria; experiment: Binding affinity to bacterial CoCoNDM-1 expressed in Escherichia coli BL21(DE3) assessed as metal stripping at 2 equiv by 1H NMR spectroscopic method
Procedure, shortened: (§2)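 Apo-NDM-1 concentrated to ~1 mM and loaded with 2 equiv CoCl2. Samples in 50 mM HEPES, 150 mM NaCl, 10% D2O, pH 6.8. Compounds from 50–100 mM DMSO stocks titrated in ~5 μL aliquots. 1H spectra recorded at 292 K, 300.16 MHz.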

[10] = Inhibition of bacterial MBP-fused NDM1 expressed in Escherichia coli BL21(DE3) ausing fluorocillin as substrate preincubated for 20 mins followed by substrate addition measured at 1 sec time interval for 25 mins by fluorescence assay; design: species or system Bacteria
Procedure, shortened: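 NDM-1 pre-incubated 20 min with inhibitor (final 100 μM to 1 nM) in 50 mM HEPES pH 7.0 with 2 mM CHAPS. Reaction started with fluorocillin (final 87 nM, below KM), NDM-1 final 25 pM. Fluorescence read at λex/em 495/525 nm, 10 reads over ~25 min.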

[11] = tested on: Klebsiella pneumoniae; experiment: Effect on growth of Klebsiella pneumoniae isolate Pd1.50 at 100 mg/L after 18 to 20 hrs by broth microdilution assay; procedure, shortened: as §1
[12] = tested on: Klebsiella pneumoniae; experiment: Effect on growth of Klebsiella pneumoniae isolate Pd1.53 at 100 mg/L after 18 to 20 hrs by broth microdilution assay; procedure, shortened: as §1
[13] = tested on: Bacteria; experiment: Binding affinity to bacterial CoCoNDM-1 expressed in Escherichia coli BL21(DE3) assessed as CoCoNDM-1-compound ternary complex formation at 1 equiv by 1H NMR spectroscopic method; procedure, shortened: as §2
[14] = tested on: Escherichia coli; experiment: Effect on growth of Escherichia coli isolate Ch8.68 at 100 mg/L after 18 to 20 hrs by broth microdilution assay; procedure, shortened: as §1
[15] = tested on: Escherichia coli; experiment: Effect on growth of Escherichia coli isolate Ah8.71 at 100 mg/L after 18 to 20 hrs by broth microdilution assay; procedure, shortened: as §1
[16] = tested on: Escherichia coli; experiment: Inhibition of NDM1 in Escherichia coli isolate Ch8.69 assessed as potentiation of imipenem-induced antibacterial activity by measuring imipenem MIC at 100 mg/L after 18 to 20 hrs by broth microdilution assay (reference value: 4 mg/L)
[17] = tested on: Bacteria; experiment: Binding affinity to bacterial NDM-1 expressed in Escherichia coli BL21(DE3) assessed as Zn2+ stripping at
Procedure, shortened: (§3)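 NDM-1 (8 μM final) in 50 mM HEPES pH 7.5 mixed with compound at 0–128 μM for 30 min. Then dialyzed 4 h against metal-free 50 mM HEPES pH 7.5. Residual Zn(II) measured by ICP-AES at 213.856 nm.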

[18] = target: Metallo-beta-lactamase type 2 (Serratia marcescens, UniProt P52699); experiment: Inhibition of Serratia marcescens IMP1 expressed in Escherichia coli BL21(DE3) using fluorocillin as substrate preincubated for 10 mins followed by substrate addition measured after 20 mins by HTS assay
Chain of Metallo-beta-lactamase type 2 (P52699 whole entry): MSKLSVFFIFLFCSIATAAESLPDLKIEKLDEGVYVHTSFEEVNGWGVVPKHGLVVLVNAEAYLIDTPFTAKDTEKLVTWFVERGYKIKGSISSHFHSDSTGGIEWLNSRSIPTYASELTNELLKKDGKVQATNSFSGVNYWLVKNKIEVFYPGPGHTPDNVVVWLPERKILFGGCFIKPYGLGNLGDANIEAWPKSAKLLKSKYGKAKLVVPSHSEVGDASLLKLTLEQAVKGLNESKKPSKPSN

[19] = Fluorescence quenching activity assessed as reduction in tryptophan fluorescence up to 32 uM after 30 mins by luminescence spectrometric method; design: scale not given: the % may be the effect or the level left
Procedure, shortened: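 NDM-1 (2 μM final) in 50 mM HEPES pH 7.5 with compound at 4–32 μM for 30 min. Excitation 280 nm, emission scanned 300–400 nm, intensity taken at 348 nm. Scaled with buffer as 0% and inhibitor-free enzyme as 100%. Free L-tryptophan (2 μM) run as control.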

[20] = target: Metallo-beta-lactamase type 2 (Klebsiella pneumoniae) (UniProt C7C422); experiment: Inhibition of NDM1 in Klebsiella pneumoniae isolate Pd1.48 assessed as potentiation of imipenem-induced antibacterial activity by measuring imipenem MIC at 100 mg/L after 18 to 20 hrs by broth microdilution assay (reference value: 8 mg/L)
[21] = tested on: Klebsiella pneumoniae; experiment: Effect on growth of Klebsiella pneumoniae isolate Cm1.62 at 100 mg/L after 18 to 20 hrs by broth microdilution assay; procedure, shortened: as §1
[22] = tested on: Escherichia coli; experiment: Effect on growth of Escherichia coli isolate Ch8.70 at 100 mg/L after 18 to 20 hrs by broth microdilution assay; procedure, shortened: as §1
[23] = tested on: Klebsiella pneumoniae; experiment: Effect on growth of Klebsiella pneumoniae isolate Pd1.48 at 100 mg/L after 18 to 20 hrs by broth microdilution assay; procedure, shortened: as §1
[24] = tested on: Escherichia coli; experiment: Inhibition of NDM1 in Escherichia coli isolate Ch8.72 assessed as potentiation of imipenem-induced antibacterial activity by measuring imipenem MIC at 100 mg/L after 18 to 20 hrs by broth microdilution assay (reference value: 16 mg/L)
[25] = tested on: Bacteria; experiment: Binding affinity to bacterial NDM-1 expressed in Escherichia coli BL21(DE3) assessed as Zn2+ stripping at 24 uM after 30 mins by equilibrium dialysis method relative to control; procedure, shortened: as §3

For `Nc1cccc(-c2cc(C(=O)O)nc(C(=O)O)c2)c1`, the Activity [1] was “Active”, the MIC [2] was 1 mg/L and the MIC [3] was 0.5 mg/L. For the same compound, the Activity [4] was “Non-Toxic”, the Activity [5] was “Non-Toxic” and the Activity [6] was “Non-Toxic”. The MIC [7] was 0.5 mg/L, the IC50 [8] was 0.21 µM and the Activity [9] was “Active”. For the same compound, the IC50 [10] was 0.08 µM, the Activity [11] was “Non-Toxic” and the Activity [12] was “Non-Toxic”. The Activity [13] was “Active”, the Activity [14] was “Non-Toxic” and the Activity [15] was “Non-Toxic”. The MIC [16] was 0.5 mg/L, the Activity [17] was “inactive” and the IC50 [18] was 0.24 µM. For the same compound, the Activity [19] was 50%, the MIC [20] was 0.5 mg/L and the Activity [21] was “Non-Toxic”. The Activity [22] was “Non-Toxic”, the Activity [23] was “Non-Toxic” and the MIC [24] was 0.5 mg/L. For the same compound, the Activity [25] was 10 to 20%.
